Screens (PubChem BioAssay)
Insulin prom act = TRM-6 insulin promoter activation. TRM-6 cells (human fetal islet line), insulin promoter eGFP reporter, imaging; plate-scaled: unstimulated 0, stimulated control 100. hit rate 0.81% among 130,000. activation, % at 2 µM;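 active = activation at 2 µM above a set limit, confirmed on inspection of the cell images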;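 also: share of cells whose green reporter signal exceeds an intensity cutoff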
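Test system: TRM-6 insulin promoter–eGFP reporter cells / Quantity: 1,000 cells per well / Reagent: tamoxifen inducer, 0.75 µM, in seeding medium / Compound dosing: 2 µM final, single concentration / Schedule: overnight tamoxifen, then two-day compound incubation at 37 °C / Measured by: automated fluorescence imaging of paraformaldehyde-fixed, Hoechst-counterstained cells, green channel / Read-out: percent activation from GFP-positive cell fraction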
Large screens that a line does not name were inactive. This is one part of a sample in which hits are shown more often than they occur.

O=C(CN1CCOCC1)Nc1ccc(S(=O)(=O)NC2CCCCC2)cc1	Insulin prom act 200.0
COCCn1c(C)cc(C(=O)CN2CCCCC2)c1C	none
Cc1cc(C(=O)CSc2nnc(-c3cccnc3)n2-c2ccccc2F)c(C)n1CC1CCCO1 (stereo unspecified)	Insulin prom act 91
Cc1sc(NC(=O)c2cccnc2)nc1-c1ccccc1	none
Cc1cc2nc(CCN(C(=S)NCC(C)C)C3CCCC3)[nH]c2cc1C	none
COc1ccc(CCNC(=O)CCc2ccc(S(=O)(=O)NC(C)C)cc2)cc1	none
CC(=O)Nc1ccnc(-c2cccnc2)n1	Insulin prom act 186.7
Cn1c(Nn2cnnc2)nc2ccccc21	Insulin prom act 121.4
CC1CCN(C(=O)Cn2c(SCC(=O)Nc3nccs3)nc3ccccc32)CC1	Insulin prom act 154
COc1ccccc1CNC(=S)Nc1ccc2nc(N3CCN(C)CC3)cc(C)c2c1	none
O=C(CSc1nnc(-c2ccncc2)n1CC1CCCO1)NCc1ccccc1 (stereo unspecified)	none
C/C(CC(=O)NCCCN1CCOCC1)=N\NC(=O)COc1ccc(Cl)cc1	none
CCc1nnc(NC(=O)CSc2nc(-c3ccc(OC)cc3)ns2)s1	none
CCOC(=O)c1c(CN2CCN(C)CC2)oc2ccc(OC)cc12	Insulin prom act 138
CN(CCOc1ccccc1)CC(=O)Nc1cc([N+](=O)[O-])ccc1Cl	none
CC(C)(C)NC(=O)C(c1ccc(O)cc1)N(C(=O)CCC(=O)Nc1nccs1)c1ccc(F)cc1 (stereo unspecified)	none
CN=c1sc2ccccc2n1CC(O)COCc1ccco1 (stereo unspecified)	none
Cc1ccnc(SCC(=O)O)n1	none
CNc1nc(OCCNC(=O)Nc2ccccc2)nc(N2CCOCC2)n1	none
Cc1c2ccccc2nc2c(F)c(NC(C)C)c(F)c(F)c12	Insulin prom act 233
Cc1cc(C2(c3ccc(O)c(C)c3)C(=O)Nc3ccccc32)ccc1O	Insulin prom act 127
Cc1ccnc(SCC(=O)N2CCc3ccccc3C2)n1	none
CC(C)n1nnnc1SCC(=O)N1CCOCC1	none
CCN(CC)c1ccc(/C=N/NC(=O)CCC(=O)NCc2ccccc2)c(O)c1	none
O=C(Nc1ccc(C(=O)O)cc1)Nc1ccc(F)cc1F	none
Cc1sc2ccccc2[n+]1CCC(C)S(=O)(=O)[O-] (stereo unspecified)	none
COc1cc2c(cc1OC)C(C)N(C(=O)c1ccc(Br)o1)CC2 (stereo unspecified)	none
CC1CCc2c(nc3sc4c(c3c2N)CCCC4)C1 (stereo unspecified)	none
CCN(CC)C(=O)c1sc(NC(=O)C(Sc2ccccc2)c2ccccc2)c(C(=O)OC(C)C)c1C (stereo unspecified)	none
COC(=O)CCC(=O)c1oc2ccccc2c1N	none
O=C(Nc1cccc(Cl)c1)Nc1nnc(CSCCOc2ccc(Cl)cc2)s1	none
Cc1ccc2c(c1)nnn2C1CCN(C(=O)C2CCCCC2)CC1	none
CCN(C(=O)Cn1c(=O)n(-c2cc(OC)c(OC)c(OC)c2)c(=O)c2ccccc21)c1cccc(C)c1	none
COC(=O)c1c(-c2ccncc2)csc1NC(=O)c1ccoc1C	none
CC1CCN(C(=O)COc2cccc3c2CCN(Cc2ccccc2)C3=O)CC1	none
CC1CC(C)CN(C(=O)Cn2c(SCC(=O)N3CCc4ccccc4C3)nc3ccccc32)C1 (stereo unspecified)	none
CC(=O)c1ccc(Oc2nc(-c3cccnc3)nc3ccccc23)cc1	none
O=CN1CCN(C(C(=O)NC2CCCCC2)c2cc3c(cc2[N+](=O)[O-])OCO3)CC1 (stereo unspecified)	none
CCOC(=O)CC(NC(=O)Cn1nnc(-c2ccccc2)n1)c1ccc(OC)cc1 (stereo unspecified)	none
COc1ccc(CNC(=O)CSc2nc3[nH]ncc3c(=O)n2-c2ccccc2Br)cc1	none
N#CC1=C(N)C(C#N)(C#N)C(c2cccnc2)C2CN(C(=O)OCc3ccccc3)CC=C12 (stereo unspecified)	none
COCC(=O)OCC(=O)Nc1cc([N+](=O)[O-])ccc1Cl	Insulin prom act 733.3
NS(=O)(=O)c1ccc(NCc2cc(Cl)ccc2OCc2ccc(F)cc2)cc1	none
O=C(CSc1nnc(-c2cccnc2)n1Cc1ccco1)NCc1ccc2c(c1)OCO2	Insulin prom act 285
COc1ccccc1NC(=O)CNS(=O)(=O)c1ccccc1	none
COc1cccc(/C=N/NC(=O)c2nc(-c3ccccc3)cc(-c3ccccc3)n2)c1	none
O=C(Cc1ccccc1)Nc1ccc(CN2CCOCC2)cc1	none
S=c1[nH]nc(COc2ccc3ccccc3c2)o1	none
C=CCN1C=CC=C/C1=C1\SC(=S)N(C)C1=O	none
O=C(NCc1cccnc1)C1c2ccccc2C(=O)N1Cc1ccco1 (stereo unspecified)	none
CCCSc1nc(NCc2ccco2)c2c3c(sc2n1)COC(C)(C)C3	none
Cc1ccc(S(=O)(=O)/N=C(\CCl)N2CCOCC2)cc1	none
CCOC(=O)/C(C#N)=C\c1cccnc1	none
COc1ccc(CNC(=O)c2nnn(-c3cccc(C(F)(F)F)c3)c2N)cc1	none
Cc1ccccc1N1CCN(C(=O)CN2C(=O)c3ccccc3C2=O)CC1	none
Cc1cc(C)c(C)c(S(=O)(=O)NCC(=O)Nc2sc3c(c2C(N)=O)CCCC3)c1C	none
CC(=O)Oc1ccc(N(C(C)=O)S(=O)(=O)c2cccs2)c2ccccc12	none
Cc1cc(C)c2c(=O)[nH]c(SCc3ccc([N+](=O)[O-])cc3)nc2n1	none
CC(OC(=O)c1cc2sccc2n1C)C(=O)NCc1ccc(F)cc1 (stereo unspecified)	none
CS(=O)(=O)N(CC(=O)NCc1ccco1)c1ccccc1Cl	none
COC(=O)c1sccc1NC(=O)c1csc(C)c1	none
CC(C)(C)OC(=O)NNC(=O)C12CC3CC(CC(C3)C1)C2	none
